Calls of active or inactive are those of the source. The calls are words filed in the database; no cut-off is given here.
Legend:
[1] = molecular target: T1, Amyloid-beta precursor protein (Homo sapiens, UniProt P05067); test: Binding affinity to Amyloid beta (1 to 42) aggregates (unknown origin) assessed as fluorescent intensities measured after 30 mins by fluorescence spectrometry
Summary of the method: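 P14 (320 nM final, in EtOH) incubated 30 min at room temperature with 0, 2, 4, 6 or 8 μM Aβ42 aggregates. Aggregates were made by shaking 50 μM Aβ42 in 10 mM PBS pH 7.4 at 100 rpm, 37 °C, 24 h. Emission spectra recorded at 600–800 nm with excitation at 589 nm.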

[2] = Solubility of the compound in water; assay type: physicochemical; settings: buffer
Cerebral cortex = test: In vivo binding affinity Amyloid beta deposits in APPswe/PSEN1dE9, APP/PS1 double transgenic mouse cerebral cortex assessed as red fluorescent spot; assay type: functional, organism-based
Summary of the method: (§1)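 Frozen brain sections from perfused 12-month male APP/PS1 mice or wild-type mice. Sections were stained with ThS (10 mg mL-1), washed 3 times with 50% ethanol, then incubated with 100 μM compound for 20 min at room temperature. Confocal imaging: compound Ex 638/Em 650–700 nm, ThS Ex 488/Em 500–550 nm. n = 3.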

Hippocampus = test: In vivo binding affinity Amyloid beta deposits in APPswe/PSEN1dE9, APP/PS1 double transgenic mouse hippocampus assessed as red fluorescent spot; assay type: functional, organism-based; summary of the method: as §1
Brain = test: In vivo binding affinity Amyloid beta deposits in wild type mouse brain by fluorescence staining assay; assay type: functional, organism-based; summary of the method: as §1
Mus musculus [3] = test: In vivo binding affinity Amyloid beta deposits in APP/PS1 transgenic mouse assessed as Increase in fluorescence intensity at 2 mg/kg, iv measured after 5 mins by IVIS Spectrum imaging based assay relative to wild type; assay type: functional, organism-based
Summary of the method: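 APP/PS1 and wild-type mice, 12 months old, heads shaved and anaesthetized with 1.5% isoflurane. Injected intravenously with 2 mg kg-1 in DMSO:Cremophor EL:0.9% saline = 5:10:85. Brain fluorescence was acquired sequentially by IVIS, with circular ROI analysis at 5 min. Ex 570 nm, Em Cy5.5. n = 3.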

[4] = molecular target: T1, Amyloid-beta precursor protein; test: Inhibition of amyloid beta 42 (unknown origin) aggregation assessed as fluorescence intensity at 0.1 equivalents measured for 24 hrs by ThT fluorescence assay
Summary of the method: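 Aβ42 monomer (50 μM) incubated 24 h at 37 °C with or without compound. ThT was then added from a 15 mM solution in 50 mM glycine-NaOH, and fluorescence read at Ex 425/Em 490 nm. n = 4; mean ± SD.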

[5] = molecular target: T1, Amyloid-beta precursor protein; test: Inhibition of amyloid beta 42 (unknown origin) aggregation assessed as reduction in amyloid fibrils density at 50 uM measured after 24 hrs incubation by transmission electron microscopy (TEM)
Summary of the method: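 Aβ42 (50 μM in water) mixed 1:1 with water or 100 μM compound, then shaken at 100 rpm, 37 °C, 24 h. Samples were adsorbed on carbon-coated copper grids, negatively stained with 7.5% uranium formate and imaged by TEM at 120 kV.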

Cortical neurone [6] = test: Neuroprotective effect against Amyloid-beta induced Sprague-Dawley rat primary cortical neurons assessed as cell viability after 9 days of pretreatment with Amyloid-beta followed by incubated with 1 uM compound for 24 hrs by MTT assay; assay type: functional, cell-based; settings: time 9.0 day
Summary of the method: (§2)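 Primary cortical neurons from newborn SD rat pups, cultured in neurobasal/B27 at 37 °C and used at day 9. Cells were exposed for 24 h to Aβ42 (1 μM final) premixed with compound at 0, 0.1, 0.25, 0.5, 1 or 5 μM final. MTT was then added for 4 h, formazan dissolved in DMSO and absorbance read at 490 nm. n = 3; mean ± SD.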

Cortical neurone [7] = test: Neuroprotective effect against Amyloid-beta induced Sprague-Dawley rat primary cortical neurons assessed as cell viability after 9 days of pretreatment with Amyloid-beta followed by incubated with 5 uM compound for 24 hrs by MTT assay; assay type: functional, cell-based; settings: time 9.0 day; summary of the method: as §2
Cortical neurone [8] = test: Neuroprotective effect against Amyloid-beta induced Sprague-Dawley rat primary cortical neurons assessed as reversal of Amyloid beta-induced loss of MAP2 fluorescence signal at 1 uM by immunofluorescence staining based assay; assay type: functional, cell-based
Summary of the method: (§3)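 Primary rat cortical neurons exposed to Aβ42 with or without compound. Cells were fixed in 4% PFA and blocked with 3% BSA/0.01% Triton X-100 for 1 h. Staining was anti-MAP2 (1:200) overnight at 4 °C, then Alexa Fluor 488 secondary (1:500) for 1 h, with DAPI nuclear counterstain. MAP2 fluorescence was quantified. n = 3.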

Cortical neurone [9] = test: Neuroprotective effect against Amyloid-beta induced Sprague-Dawley rat primary cortical neurons assessed as reversal of Amyloid beta-induced loss of MAP2/DAPI fluorescence signal at 1 uM by immunofluorescence staining based assay; assay type: functional, cell-based; summary of the method: as §3
Cortical neurone [10] = test: Cytotoxicity against Sprague-Dawley rat primary cortical neurons assessed as cell viability at 0.1 to 5 uM measured after 24 hrs by MTT assay; assay type: toxicity, cell-based; settings: dose 0.1-5 µM
Mus musculus [11] = organism: Mus musculus; test: Anti-alzheimer activity against 12 month old APP/PS1 transgenic mouse model assessed as decrease in amyloid beta plaques in brain cortex region treated continuously and measured after 3 months by ThS staining based immunofluorescence assay relative to control; assay type: functional, organism-based
Summary of the method: (§4)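 APP/PS1 mice dosed orally from 9 months of age for three months with 10 mg kg-1 in PEG400:HS15:0.9% saline = 25:15:60, or with vehicle alone. Wild-type mice were treated in parallel. ThS-stained plaques were counted by confocal imaging of hippocampus and cortex sections at 12 months. n = 3.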

Mus musculus [12] = organism: Mus musculus; test: Anti-alzheimer activity against 12 month old APP/PS1 transgenic mouse model assessed as decrease in amyloid beta plaques in brain hippocampus region treated continuously and measured after 3 months by ThS staining based immunofluorescence assay relative to control; assay type: functional, organism-based; summary of the method: as §4
Mus musculus [13] = organism: Mus musculus; test: Antialzheimer activity in 12 month old APP/PS1 transgenic cognitive impairment mouse model assessed as reduction in error time in passage water maze treated continuously and measured after 3 months by passage water maze test; assay type: functional, organism-based
Summary of the method: (§5)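 APP/PS1 mice and wild-type littermates given oral 10 mg kg-1 (PEG400:HS15:0.9% saline = 25:15:60) or vehicle from 9 to 12 months. Tested in an 80 × 50 cm passage water maze with one correct path. Training was 1-min free swims, with guidance to the platform on failure. After 4 trainings, wrong-path errors and latency to the platform were recorded. n = 6-10.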

Mus musculus [14] = organism: Mus musculus; test: Antialzheimer activity in 12 month old APP/PS1 transgenic cognitive impairment mouse model assessed as shortening of latencies to reaching platform treated continuously and measured after 3 months by water maze test; assay type: functional, organism-based; summary of the method: as §5
Mus musculus [15] = test: Anti-alzheimer activity against 5 month old 5 x FAD mouse assessed as average radiation efficiency at 30 mg/kg, po treated for 1 month; assay type: functional; settings: time 1 months, 730 h
Summary of the method: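 5×FAD and wild-type mice imaged by IVIS after a single intravenous injection of 2.0 mg kg-1. Imaging was done at 5 months, and again at 6 months after one month of oral treatment (30 mg kg-1) or vehicle. Ex 570 nm, Em 640 nm. Read-out is average radiation efficiency. n = 3 at 5 months, n = 4 at 6 months; mean ± SD.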

Mus musculus [16] = organism: Mus musculus; test: Anti-alzheimer activity against transgenic mouse model assessed as decrease in amyloid beta plaques in brain hippocampus region treated continuously and measured after 3 months by ThS staining based immunofluorescence assay relative to control
[17] = molecular target: T1, Amyloid-beta precursor protein; test: Binding affinity to Amyloid beta (1 to 42) aggregates (unknown origin)
Summary of the method: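 Fluorescence titration in which P14 (0–200 nM, in EtOH) was incubated with 5 μM Aβ42 aggregates for 30 min at room temperature. Read in a quartz cuvette at Ex 589 nm, Em 620 nm. Kd was obtained by nonlinear regression, one-site binding. n = 3; mean ± SD.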

T1 sequence (P05067 whole entry): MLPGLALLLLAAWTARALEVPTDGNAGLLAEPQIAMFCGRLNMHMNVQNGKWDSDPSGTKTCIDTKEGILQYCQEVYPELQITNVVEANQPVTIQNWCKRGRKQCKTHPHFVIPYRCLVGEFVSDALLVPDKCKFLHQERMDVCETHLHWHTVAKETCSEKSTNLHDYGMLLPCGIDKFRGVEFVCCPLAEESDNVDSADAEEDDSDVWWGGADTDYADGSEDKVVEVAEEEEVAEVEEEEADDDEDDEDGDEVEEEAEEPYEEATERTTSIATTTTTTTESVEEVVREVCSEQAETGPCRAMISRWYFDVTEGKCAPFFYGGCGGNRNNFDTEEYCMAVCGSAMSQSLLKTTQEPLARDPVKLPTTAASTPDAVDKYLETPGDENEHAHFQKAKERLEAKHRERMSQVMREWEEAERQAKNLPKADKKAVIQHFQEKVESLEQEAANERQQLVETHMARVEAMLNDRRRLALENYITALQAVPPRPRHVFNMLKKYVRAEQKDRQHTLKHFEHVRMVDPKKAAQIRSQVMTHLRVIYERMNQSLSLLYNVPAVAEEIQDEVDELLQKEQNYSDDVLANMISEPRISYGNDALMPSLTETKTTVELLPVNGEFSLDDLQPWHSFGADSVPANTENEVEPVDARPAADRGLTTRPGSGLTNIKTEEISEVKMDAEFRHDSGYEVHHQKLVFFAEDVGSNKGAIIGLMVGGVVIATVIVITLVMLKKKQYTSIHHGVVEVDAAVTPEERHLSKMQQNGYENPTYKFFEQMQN

Kd [1] [nM] | solubility [2] | inhibition [4] | inhibition [5] | Kd [17] [nM] | Structure (SMILES) | Activity (Cerebral cortex) | Activity (Hippocampus) | Activity (Brain) | Activity (Mus musculus [3]) | Activity (Cortical neurone [6]) | Activity (Cortical neurone [7]) | Activity (Cortical neurone [8]) | Activity (Cortical neurone [9]) | Activity (Cortical neurone [10]) | Activity (Mus musculus [11]) | Activity (Mus musculus [12]) | Activity (Mus musculus [13]) | Activity (Mus musculus [14]) | Activity (Mus musculus [15]) | Activity (Mus musculus [16])
27 | – | – | – | – | CC1=CC(C)=[N+]2C1=C(CCCN1CCNc3ccccc31)c1c(C)cc(/C=C/c3ccc(N(C)C)s3)n1[B-]2(F)F | – | – | – | – | – | – | – | – | – | – | – | – | – | – | –
78.1 | Soluble | Dose-Dependent Effect | Active | – | CC1=CC(C)=[N+]2C1=C(CCCO)c1c(C)cc(/C=C/c3cnc(N(C)C)s3)n1[B-]2(F)F | Active | Active | inactive | Active | Active | Active | Active | Active | Non-Toxic | Active | Active | Active | Active | 5.2 10^8(p/s/cm^2/sr)/(uW/cm^2) | Active
– | – | – | – | 55 | Cc1cc(/C=C/c2ccc(N(C)C)s2)n2c1C=C1C=CC=[N+]1[B-]2(F)F | – | – | – | – | – | – | – | – | – | – | – | – | – | – | –
